Source: PubChem BioAssay
SKKanGAS inh: blocks kanamycin growth of S. pyogenes SKKanGAS strain; AID 1662; inhibition, % at 7.5 µM; BacTiter-Glo, 6 h; 300,000 tested, 1.3% active;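 active means mean replicate score, as percent of positive control median, at least 50; inconclusive means mean below 50 but one replicate at or above 50; inactive means mean and every replicate below 50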;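 further: strain carries kanamycin resistance gene driven by streptokinase promoter and grows in 40 µg/ml kanamycin; loss of luminescence reflects streptokinase promoter inhibition or plain growth inhibition; 0% = median of DMSO wells and 100% = positive control at its reference dose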
Mdm2 MdmX PPI: disrupts the human Mdm2-MdmX interaction. SaOS-2 split-luciferase Mdm2/MdmX complementation, luminescence. 330,000 tested, 3% active. inhibition, % at 8 µM. O15151+Q00987;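 active means inhibition of at least 50% at 8 µM in the primary screen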
Target sequence (O15151 whole entry, looked up): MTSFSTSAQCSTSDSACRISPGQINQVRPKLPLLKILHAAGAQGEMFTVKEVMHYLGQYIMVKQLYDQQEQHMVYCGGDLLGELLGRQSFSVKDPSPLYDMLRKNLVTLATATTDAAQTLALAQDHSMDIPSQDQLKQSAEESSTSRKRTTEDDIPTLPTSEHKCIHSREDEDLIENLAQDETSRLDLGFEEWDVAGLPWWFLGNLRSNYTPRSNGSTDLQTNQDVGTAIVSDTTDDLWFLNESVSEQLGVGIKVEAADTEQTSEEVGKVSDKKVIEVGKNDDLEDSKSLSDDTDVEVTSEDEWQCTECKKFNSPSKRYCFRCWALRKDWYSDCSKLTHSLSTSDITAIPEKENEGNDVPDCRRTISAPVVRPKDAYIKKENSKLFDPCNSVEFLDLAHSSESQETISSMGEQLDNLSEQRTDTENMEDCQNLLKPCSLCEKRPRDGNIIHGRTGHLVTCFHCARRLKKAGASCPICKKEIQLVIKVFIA
Target sequence (Q00987 whole entry, looked up): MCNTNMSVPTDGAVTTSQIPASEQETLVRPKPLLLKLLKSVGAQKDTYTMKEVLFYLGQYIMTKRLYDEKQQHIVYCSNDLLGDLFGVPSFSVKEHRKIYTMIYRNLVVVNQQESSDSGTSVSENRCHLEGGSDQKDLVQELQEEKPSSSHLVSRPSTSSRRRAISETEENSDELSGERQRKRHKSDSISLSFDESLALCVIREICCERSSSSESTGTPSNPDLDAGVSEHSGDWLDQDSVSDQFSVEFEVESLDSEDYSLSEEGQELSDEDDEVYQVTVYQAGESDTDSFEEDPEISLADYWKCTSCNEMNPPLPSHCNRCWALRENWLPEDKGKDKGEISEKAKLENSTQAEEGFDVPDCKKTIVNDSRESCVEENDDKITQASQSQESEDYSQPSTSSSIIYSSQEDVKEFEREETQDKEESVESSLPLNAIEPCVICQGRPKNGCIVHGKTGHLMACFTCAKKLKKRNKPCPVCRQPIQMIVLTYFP
CHOP UPR activ: apoptotic UPR (CHOP) activation | CHO-CHOP luciferase reporter, luminescence; percent of tunicamycin response over DMSO baseline | activation, % at 10 µM | 330,000 tested, 0.34% active;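 active means at 10 µM dose, activation of 40% or more, normalized to positive control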;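 further: 100% = tunicamycin at 10 µg/mL and 0% = DMSO alone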
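assay system = CHO CHOP reporter cells | amount = 500 CHO-CHOP cells per well | buffer or medium = F12 with 10% FBS | incubation = 16-18 h cell attachment, then 6 h compound exposure, 37 °C | detection = luminescence read with Steady-Glo | read-out = percent activation relative to tunicamycin control | controls = tunicamycin high control, DMSO low control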
Beta apoptosis: beta cell apoptosis inhibition; 300,000 tested, 0.8% active; INS-1E cytokine-induced death, ATP luminescence, 48 h; percent of positive-control rescue, neutral wells zero; protection from apoptosis, % (no concentration beside the values);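 active means Every replicate reaches about 75%, or at least half do and their mean reaches it too, limit read from the data; inconclusive means At least half of replicates reach the limit but their mean does not; inactive means Under half of replicates reach the limit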;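 further: 0% = cytokine-treated negative control wells and 100% = positive control rescue; higher means more ATP so stronger rescue from cytokine killing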
CSC inhib: cancer stem cell inhibition; cancer stem cell-like cells viability, luminescence; inhibition, % at 7.5 µM; 300,000 tested, 1.1% active; AID 2717; in the data active means inhibition above about 75%; inconclusive means no clear call, values can overlap the other calls; tested in HMLE shEcad cells
XBP1 UPR activ: activators of adaptive arm of unfolded protein response (XBP1). CHO-XBP1 luciferase reporter, IRE1-XBP1 UPR activation, luminescence; percent of tunicamycin response, DMSO as zero. activation, % at 20 µM. 330,000 tested, 0.33% active. AID 463104;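 active means versus positive control, 20 µM dose yields 30% or more activation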;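 further: 100% = tunicamycin at 10 µg/mL and 0% = DMSO only wells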
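incubation = overnight seeding at 37 °C, 6 h compound treatment at 37 °C | assay system = CHO-XBP1 cells stably carrying IRE1-XBP1-driven luciferase reporter | input = 1000 cells per well | detection = luciferase luminescence | dosing = single point, 20 µM final compound, 1% DMSO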
Mdm2-MdmX conf: human Mdm2/MdmX binding inhibition, confirmed; shares compounds with Mdm2 MdmX PPI; luminescent assay; inhibition, % at 8 µM; 10,000 tested, 55% active; AID 489028; in the data active means inhibition above about 40%
FLuc counter: counter-screen for Mdm2/MdmX inhibitors: full-length luciferase. SaOS-2 full-length luciferase counterscreen, luminescence. 6,200 tested, 77% active. AID 504607. inhibition, % at 8 µM. shares compounds with Mdm2 MdmX PPI;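 active means mean inhibition at 8 µM reaching about 37%, which flags the compound as non-specific, limit read from the data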;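 further: p53-null SaOS-2 cells with luciferase driven by a doxycycline-inducible promoter; compound on cells about two nights before reading with doxycycline added after day one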
Starred values were filed as active, the others as inactive; ? = inconclusive; / = not tested or not shown. Rows were chosen to be rich in hits. Some 4.8% of all compounds tested hit in one or more screens of this group.

SMILES	SKKanGAS inh	Mdm2 MdmX PPI	CHOP UPR activ	Beta apoptosis	CSC inhib	XBP1 UPR activ	Mdm2-MdmX conf	FLuc counter
COc1ccc(-c2cc(C#N)nc(NN)n2)cc1	1.8	10.3	1.2	-1.5	3.4	-0.9	/	/
COc1cc(/C=N/NC(=O)c2ccncc2)ccc1OC(=O)c1ccccc1Cl	-5.1	25.7	1.2	-2.0	-21.6	7.2	/	/
O=c1oc2ccccc2cc1-c1ccc(O)cc1	-7.3	-95.5	5.0	-7.1	4.3	1.4	/	/
C[C@@]12CCC=C[C@H]1[C@H](c1ccc(/C=C/c3ccccc3)cc1F)N(Cc1ccccc1)C2=O	28.5	41.9	0.6	36.1	28.0	1.5	/	/
CCN(CC)S(=O)(=O)c1ccc(N/N=C/c2cc(OC)ccc2O)nc1	-12.8	79.6*	-1.4	108.1*	103.8*	-0.7	83.3*	22.6
CC1Cc2ccccc2N1c1ncnc2nc[nH]c12 (stereo unspecified)	-3.3	53.1*	1.0	2.3	-1.0	1.0	49.0*	75.5*
CCNC(=S)Nc1ccc(Cc2nc3ccccc3[nH]2)cc1	-11.6	1.6	1.5	-9.6	1.5	-2.7	/	/
CCCCNc1cc(C)nc(NCc2ccccc2)n1	-4.3	67.4*	3.0	103.8*	38.4	-1.7	60.0*	38.9*
O=C(O)CCCn1cc(NC(=O)c2sc3ccccc3c2Cl)cn1	-3.3	1.1	1.2	/	/	1.9	/	/
Fc1ccc(Nc2nnc(C(F)(F)F)s2)cc1Cl	27.5	73.4*	0.1	46.2	48.3	11.4	68.0*	57.2*
COc1cc(/C=C/C(=O)Nc2ccc3nc4n(c(=O)c3c2)CCCC4)cc(OC)c1OC	12.8	42.5	-0.1	7.9	17.7	9.9	/	/
CCCCCCn1c2c(c(=N)c3c1CCC3)CCC2	12.7	67.2*	-2.4	108.6*	25.5	-2.0	60.5*	38.9*
COc1cc(NS(=O)(=O)c2ccc(C)cc2)c2ncccc2c1	82.0*	89.1*	111.5*	44.9	37.5	-3.9	98.5*	4.9
O=C(Nc1ccc2nc3n(c(=O)c2c1)CCCC3)c1cccc([N+](=O)[O-])c1	2.4	-25.4	6.9	1.5	-6.2	3.0	/	/
CCN(CC(=O)Nc1ccc(NC(C)=O)cc1)C(=O)/C=C/c1cn(-c2ccccc2)nc1-c1cccs1	8.3	48.0	1.1	8.4	6.5	0.2	/	/
O=C(O)c1ccccc1C(=O)Nc1ccc(Oc2cccc3ccccc23)cc1	-4.4	/	/	/	/	/	/	/
CN=c1scc(-c2ccccc2F)n1/N=C/c1ccc(O)c(O)c1O	7.6	/	/	/	/	/	/	/
COC(=O)N1C(=O)[C@@](CC(C)C)(c2ccccc2)N1C(=O)OC	1.0	51.0*	1.0	-11.3	37.9	-1.9	13.6	/
Cc1cccc(C)c1OCCCCc1c(C)n[nH]c1C	-8.3	-13.1	1.4	-1.9	-12.5	-1.1	/	/
CCN1CCN(CCCNC(=O)c2ccc3c(c2)NC(=O)/C(=C\c2cccc(C)c2)S3)CC1	-6.1	97.5*	7.4	62.4	121.1*	0.3	61.2*	63.2*
COc1cc(NC(=O)C2CCCN2S(=O)(=O)c2ccc3c(c2)CC(C)N3C(C)=O)cc(OC)c1 (stereo unspecified)	-14.8	7.5	-0.4	/	5.7	-3.9	/	/
COc1ccc(-c2csc(/C(C#N)=C/Nc3ccc4c(c3)OCCO4)n2)cc1	-0.5	52.0*	2.0	14.4	4.6	12.9	7.7	/
C=CCn1c(=O)c2c(nc3n2CC(C)CN3Cc2ccccc2)n(C)c1=O (stereo unspecified)	3.4	35.5	0.7	4.4	-2.5	1.4	/	/
O=C(CN1CCN(Cc2ccccc2)CC1)Nc1ccc([N+](=O)[O-])cc1C(=O)Nc1ccccc1F	4.7	53.9*	3.0	1.1	9.9	0.9	30.4	/
Cc1ccc(OCC(=O)N(Cc2ccccc2)c2c(N)n(Cc3ccccc3)c(=O)[nH]c2=O)c(C)c1	1.6	16.1	1.8	-2.1	-8.9	-4.6	/	/
SMILES	SKKanGAS inh	Mdm2 MdmX PPI	CHOP UPR activ	Beta apoptosis	CSC inhib	XBP1 UPR activ	Mdm2-MdmX conf	FLuc counter
COCCCNc1nc(N)c([N+](=O)[O-])c(Nc2cc(OC)ccc2OC)n1	26.0	69.8*	5.8	-7.7	-4.5	11.9	26.9	/
CCc1ccc(-c2nc(CN3CCC(C(=O)N4CCN(c5ccccn5)CC4)CC3)c(C)o2)cc1	/	26.8	2.4	0.7	/	7.2	/	/
CN(C)S(=O)(=O)n1cnc(C(CCO)c2ncn(S(=O)(=O)N(C)C)c2CCCO)c1 (stereo unspecified)	/	-4.8	0.9	-5.6	2.5	1.1	/	/
Cc1c(Cl)sn(-c2ccc(Cl)cc2)c1=O	/	95.7*	-0.6	/	/	-9.8	99.3*	51.5*
CCOc1ccc(-n2nnnc2SCC(=O)Nc2ccc(NC(C)=O)cc2)cc1	-3.3	57.3*	2.7	-5.4	-0.7	-2.3	5.7	/
CCOc1ccccc1C1CC(=O)Nc2cc3c(cc21)OCCO3 (stereo unspecified)	-14.8	70.4*	2.2	19.3	56.3	7.4	57.5*	122.7*
Cc1cc(=O)oc2cc(NC(=O)COc3cccc(C(F)(F)F)c3)ccc12	/	69.2*	0.3	-2.7	0.1	1.6	0.4	/
COc1ccc(/C(C)=N/NC(=O)c2nnn(-c3nonc3N)c2-c2cccs2)cc1	-2.7	59.5*	-0.9	-0.7	-4.4	-1.9	-1.7	/
CN1Cc2c(N3CCOCC3)nc3sc(C(=O)c4ccccc4)c(N)c3c2CC1(C)C	4.8	58.6*	-0.4	-0.1	-2.7	5.8	24.4	/
COc1cccc(-c2cc(C(=O)Nc3ccc(N(C)C(C)=O)cc3)c3cc(Br)ccc3n2)c1	29.3	61.9*	5.9	15.5	32.2	-1.6	0.7	/
Cn1nc(C(=O)NC2CCCCC2)c2c1-c1ccccc1S(=O)(=O)C2	-11.2	0.3	2.9	-0.4	1.1	-3.0	/	/
